Reference: PMC9424334 (Biomolecules & Therapeutics, 2022)

Legend:
Type in all cases: cell-based, human
[1] = test system: acetylation of histone H3, H4 and tubulin in MM.1S cells; assay: Immunoblotting of acetylated proteins; details: 30-1000 nM, 6 h
Method in brief: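 Histones were extracted afterwards, and acetylation of histone H3, H4 and tubulin was assessed by immunoblotting with chemiluminescence detection.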

[2] = test system: DACT family in MM.1S cells; assay: Immunoblotting of DACT family expression; details: 24 h
Method in brief: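 Total lysates were prepared in RIPA buffer with protease/phosphatase inhibitors and immunoblotted for DACT1, DACT2 and DACT3, normalised to GAPDH with chemiluminescence detection. Data are mean ± SEM.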

[3] = test system: cyclin D1 and CDK4 in MM.1S and RPMI8226 cells; assay: Immunoblotting for CDK4 and cyclin D1; details: MM.1S cells, higher concentration ranges, 24 h
Method in brief: (§1)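 Total lysates were made in RIPA buffer with protease/phosphatase inhibitors, quantified by BCA and immunoblotted, with chemiluminescence detection and GAPDH normalisation. Data are mean ± SEM; one-way ANOVA vs control.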

[4] = test system: cleaved caspase-3 in MM.1S and RPMI8226 cells; assay: Immunoblotting for cleaved caspase-3; details: 1000 nM
Method in brief: as §1

In the case of `O=C(CCCCCCC(=O)Nc1ccccc1)NO` [SAHA, Suberoylanilide hydroxamic acid], the “acetylation intensity of histone H3 and H4” value [1] is reported as “increased”, the acetylation of tubulin [1] is reported as “increased” and the “protein expression of DACT3” value ([2]; 3000 nM) is reported as “significantly enhanced”. The “protein expression of DACT1 and DACT2” value [2] was “not altered”, the “expression level of CDK4 and Cyclin D1” value [3] was “reduced” and the “cleaved caspase-3” value [4] was “only marginally increased”.
